Assay results taken from ChEMBL document CHEMBL5058577, “EUbOPEN Chemogenomics Library 2 (Multiplex)” (2022).

System: U2OS
Assay: Multiplex assay against U2OS
Type: toxicity, cell-based
Conditions: human
Summary of the method: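 Live cells were stained at seeding with Hoechst33342, BioTracker Green Microtubule Cytoskeleton Dye, MitoTracker Red and Annexin V Alexa Fluor 680. Following compound addition, they were imaged on a CQ1 microscope at 37°C and 5% CO2 and gated by CellPathfinder machine learning into Hoechst high-intensity objects or normal cells, with normal cells split into healthy, pyknosed or fragmented nuclei and pyknosed cells into mitotic or apoptotic. Tubulin, mitochondrial-mass and membrane-permeability phenotypes are per cents of healthy-nucleus cells.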

[1] = 12 h, 1 µM, compound concentration 1 uM, replicate 1
[2] = 12 h, 1 µM, compound concentration 1 uM, replicate 2
[3] = 12 h, 10 µM, compound concentration 10 uM, replicate 1
[4] = 12 h, 10 µM, compound concentration 10 uM, replicate 2
[5] = 24 h, 1 µM, compound concentration 1 uM, replicate 1
[6] = 24 h, 1 µM, compound concentration 1 uM, replicate 2
[7] = 24 h, 10 µM, compound concentration 10 uM, replicate 1
[8] = 24 h, 10 µM, compound concentration 10 uM, replicate 2
[9] = 48 h, 1 µM, compound concentration 1 uM, replicate 1
[10] = 48 h, 1 µM, compound concentration 1 uM, replicate 2
[11] = 48 h, 10 µM, compound concentration 10 uM, replicate 1
[12] = 48 h, 10 µM, compound concentration 10 uM, replicate 2

Structure (SMILES): O=C(Nc1cc(-c2ccccc2)nn1-c1ccccc1F)c1ccc([N+](=O)[O-])cc1
- Population Apoptotic (%) [1]: 86%
- Population Fragmented Nuclei (%) [1]: 25%
- Population Healthy Nuclei (%) [1]: 66%
- Population Hoechst High Intensity Objects (%) [1]: 4%
- Population Membrane Permeable-Phenotype (%) [1]: 10%
- Population Mitochondria Different-Phenotype (%) [1]: 4%
- Population Mitotic Cells (%) [1]: 13%
- Population Normal (%) [1]: 95%
- Population Pyknosed Nuclei (%) [1]: 8%
- Population Tubulin-Different-Phenotype (%) [1]: 4%
- Total Cell Count [1]: 293
- Population Apoptotic (%) [2]: 91%
- Population Fragmented Nuclei (%) [2]: 14%
- Population Healthy Nuclei (%) [2]: 78%
- Population Hoechst High Intensity Objects (%) [2]: 1%
- Population Membrane Permeable-Phenotype (%) [2]: 9%
- Population Mitotic Cells (%) [2]: 8%
- Population Normal (%) [2]: 98%
- Population Pyknosed Nuclei (%) [2]: 6%
- Population Tubulin-Different-Phenotype (%) [2]: 9%
- Total Cell Count [2]: 182
- Population Apoptotic (%) [3]: 66%
- Population Fragmented Nuclei (%) [3]: 30%
- Population Healthy Nuclei (%) [3]: 60%
- Population Hoechst High Intensity Objects (%) [3]: 3%
- Population Membrane Permeable-Phenotype (%) [3]: 11%
- Population Mitochondria Different-Phenotype (%) [3]: 5%
- Population Mitotic Cells (%) [3]: 33%
- Population Normal (%) [3]: 96%
- Population Pyknosed Nuclei (%) [3]: 9%
- Population Tubulin-Different-Phenotype (%) [3]: 7%
- Total Cell Count [3]: 293
- Population Apoptotic (%) [4]: 94%
- Population Fragmented Nuclei (%) [4]: 12%
- Population Healthy Nuclei (%) [4]: 73%
- Population Hoechst High Intensity Objects (%) [4]: 0%
- Population Mitochondria Different-Phenotype (%) [4]: 8%
- Population Mitotic Cells (%) [4]: 5%
- Population Normal (%) [4]: 100%
- Population Pyknosed Nuclei (%) [4]: 13%
- Population Tubulin-Different-Phenotype (%) [4]: 6%
- Total Cell Count [4]: 134
- Population Apoptotic (%) [5]: 91%
- Population Fragmented Nuclei (%) [5]: 24%
- Population Healthy Nuclei (%) [5]: 68%
- Population Hoechst High Intensity Objects (%) [5]: 3%
- Population Membrane Permeable-Phenotype (%) [5]: 6%
- Population Mitochondria Different-Phenotype (%) [5]: 4%
- Population Mitotic Cells (%) [5]: 8%
- Population Normal (%) [5]: 96%
- Population Pyknosed Nuclei (%) [5]: 7%
- Population Tubulin-Different-Phenotype (%) [5]: 5%
- Total Cell Count [5]: 342
- Population Apoptotic (%) [6]: 100%
- Population Fragmented Nuclei (%) [6]: 15%
- Population Healthy Nuclei (%) [6]: 76%
- Population Hoechst High Intensity Objects (%) [6]: 1%
- Population Membrane Permeable-Phenotype (%) [6]: 9%
- Population Mitochondria Different-Phenotype (%) [6]: 5%
- Population Mitotic Cells (%) [6]: 0%
- Population Normal (%) [6]: 98%
- Population Pyknosed Nuclei (%) [6]: 8%
- Population Tubulin-Different-Phenotype (%) [6]: 6%
- Total Cell Count [6]: 226
- Population Apoptotic (%) [7]: 91%
- Population Fragmented Nuclei (%) [7]: 25%
- Population Healthy Nuclei (%) [7]: 64%
- Population Hoechst High Intensity Objects (%) [7]: 1%
- Population Membrane Permeable-Phenotype (%) [7]: 7%
- Population Mitochondria Different-Phenotype (%) [7]: 3%
- Population Mitotic Cells (%) [7]: 8%
- Population Normal (%) [7]: 98%
- Population Pyknosed Nuclei (%) [7]: 9%
- Population Tubulin-Different-Phenotype (%) [7]: 5%
- Total Cell Count [7]: 353
- Population Apoptotic (%) [8]: 100%
- Population Fragmented Nuclei (%) [8]: 14%
- Population Healthy Nuclei (%) [8]: 76%
- Population Hoechst High Intensity Objects (%) [8]: 0%
- Population Membrane Permeable-Phenotype (%) [8]: 11%
- Population Mitochondria Different-Phenotype (%) [8]: 8%
- Population Mitotic Cells (%) [8]: 0%
- Population Normal (%) [8]: 99%
- Population Tubulin-Different-Phenotype (%) [8]: 8%
- Total Cell Count [8]: 164
- Population Apoptotic (%) [9]: 89%
- Population Fragmented Nuclei (%) [9]: 17%
- Population Healthy Nuclei (%) [9]: 73%
- Population Hoechst High Intensity Objects (%) [9]: 2%
- Population Membrane Permeable-Phenotype (%) [9]: 9%
- Population Mitochondria Different-Phenotype (%) [9]: 5%
- Population Mitotic Cells (%) [9]: 10%
- Population Normal (%) [9]: 97%
- Population Pyknosed Nuclei (%) [9]: 8%
- Population Tubulin-Different-Phenotype (%) [9]: 5%
- Total Cell Count [9]: 475
- Population Apoptotic (%) [10]: 90%
- Population Fragmented Nuclei (%) [10]: 12%
- Population Healthy Nuclei (%) [10]: 79%
- Population Hoechst High Intensity Objects (%) [10]: 1%
- Population Membrane Permeable-Phenotype (%) [10]: 6%
- Population Mitochondria Different-Phenotype (%) [10]: 4%
- Population Normal (%) [10]: 98%
- Total Cell Count [10]: 371
- Population Apoptotic (%) [11]: 81%
- Population Fragmented Nuclei (%) [11]: 20%
- Population Healthy Nuclei (%) [11]: 67%
- Population Hoechst High Intensity Objects (%) [11]: 2%
- Population Membrane Permeable-Phenotype (%) [11]: 8%
- Population Mitochondria Different-Phenotype (%) [11]: 4%
- Population Mitotic Cells (%) [11]: 18%
- Population Normal (%) [11]: 97%
- Population Pyknosed Nuclei (%) [11]: 12%
- Population Tubulin-Different-Phenotype (%) [11]: 6%
- Total Cell Count [11]: 445
- Population Apoptotic (%) [12]: 89%
- Population Fragmented Nuclei (%) [12]: 10%
- Population Healthy Nuclei (%) [12]: 76%
- Population Membrane Permeable-Phenotype (%) [12]: 11%
- Population Mitochondria Different-Phenotype (%) [12]: 8%
- Population Mitotic Cells (%) [12]: 10%
- Population Pyknosed Nuclei (%) [12]: 13%
- Population Tubulin-Different-Phenotype (%) [12]: 8%
- Total Cell Count [12]: 226
